APP 5UTR inh = APP translation inhibition; SH-SY5Y APP 5'UTR-luciferase reporter, luminescence; inhibition, % at 2 µM; hit rate 0.82% among 190,000; AID 1285;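 active means inhibition above a set limit, derived from the sample mean plus 3 SD, cut at about 45% in these data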
MT stabilize HCS = microtubule stabilizers in HeLa cells; HeLa tubulin immunostaining HCS, 24 h; share of cells brighter than vehicle mean+2SD; % tubulin-high responders, % at 10 µM; hit rate 0.83% among 200,000; AID 2205;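 active means plate Z-score above 3 for both tubulin-high and condensed-nucleus cell shares, with cell loss under 80%, at 10 µM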;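 further: anti alpha tubulin signal scored within the nucleus-defined area of each cell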
BaF3 parental = reduces parental Ba/F3 cell viability, JAK2V617F counter-screen; CellTiter-Glo ATP luminescence; inhibition, % at 5.6 µM; hit rate 1.1% among 220,000;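 active means inhibition above a per-campaign cutoff, the mean inhibition of all tested compounds plus 3 SD, cut at about 27% in these data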;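 further: 0% = DMSO wells and 100% = JAK Inhibitor I control wells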
Ba/F3 V617F tox = loss of viability in JAK2V617F-driven Ba/F3 cells. Ba/F3 EpoR-JAK2V617F viability, ATP luminescence. inhibition, % at 5.6 µM. hit rate 1.1% among 220,000;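 active means inhibition above the campaign mean plus 3 SD over all tested compounds, cut at about 24% in these data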;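 further: cytokine-independent growth of Ba/F3 cells driven by EpoR plus mutant JAK2; 0% = DMSO-treated cells and 100% = JAK inhibitor I control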
bCat nuc transl = modulators of beta-catenin nuclear translocation; nuclear translocation activity, % at 5 µM; HeLa beta-catenin nuclear translocation, immunofluorescence imaging; hit rate 0.3% among 190,000; AID 1665;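 active means nuclear translocation activity above 50% at 5 µM, with a well cell count of 50 or more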;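 further: per-cell ratio of nuclear to cytoplasmic median beta-catenin stain intensity; plate controls were DMSO negative control for no effect and GSK-3 inhibitor IX positive control for full effect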
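Signal – beta-catenin immunofluorescence imaging with DAPI · Test system – human HeLa cell line · Dosing – 5 µM primary single dose, 0.1% DMSO, 0.02–20 µM confirmation series · Measure – % activation, nuclear-to-cytoplasmic median beta-catenin signal ratio per cell · Incubation – 24 h compound exposure at 37°C, 5% CO2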
Lmaj promast = inhibitors of Leishmania major promastigote growth | Leishmania major promastigotes, resazurin fluorescence viability | inhibition, % at 10 µM | hit rate 9% among 200,000 | AID 1063; in the data active means inhibition above about 50%;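 further: promastigotes grown with compound for 44 hours at 28 °C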
An asterisk follows results filed as active; . = no result given. Only some compounds are listed: those with a hit (about 9.6% of all), similar ones and a draw of the others.

SMILES	APP 5UTR inh	MT stabilize HCS	BaF3 parental	Ba/F3 V617F tox	bCat nuc transl	Lmaj promast
CCN1CCN(C(=O)c2ccc(CN(c3ccccc3)S(=O)(=O)c3ccccc3)cc2)CC1	-15.6	4.7	0.6	-3.0	.	79.9*
Cc1c(/C=N/O)sc2ccccc12	.	.	1.6	-5.3	3.0	.
Cc1ccc(-n2c(C)cc(/C([O-])=C(/C(=S)Nc3ccc(F)c(Cl)c3)[n+]3ccccc3)c2C)cc1	.	1.0	0.7	-3.0	.	90.7*
Cc1c(C(=O)Nc2cc(S(=O)(=O)N3CCOCC3)ccc2N2CCN(C)CC2)oc2ccccc12	.	.	-3.0	-4.8	-0.2	.
COc1cc(-c2nnc(CSc3nnc(Nc4ccc(Oc5ccccc5)cc4)s3)o2)cc(OC)c1OC	-7.5	4.4	8.8	7.1	0.7	77.5*
CCCCn1c(NC(=O)c2ccccc2)c(C#N)c2nc3ccccc3nc21	-0.3	3.2	6.1	9.3	2.6	97.3*
COc1cc(C(=O)Oc2c(CN3CCOCC3)cc(Cl)c3cccnc23)cc(OC)c1OC	39.3	4.9	0.4	-1.3	.	100.5*
COc1ccccc1NC(=O)/C(C#N)=C/C=C/c1ccco1	87.6*	41.3*	4.0	0.5	61.3*	-2.4
CN(Cc1ccccc1)CC(O)COc1ccc(CNCCc2ccncc2)cc1 (configuration not stated)	6.3	1.3	7.0	2.6	1.3	90.0*
Cc1[nH]c2ccccc2c1C(=O)COC(=O)c1c(-c2c(F)cccc2Cl)noc1C	3.7	2.0	7.7	2.0	-0.3	49.6
Cc1cccc2cc(CN(Cc3nnnn3Cc3ccco3)C3CCCC3)c3nnnn3c12	-9.2	3.9	1.4	-2.1	0.1	59.5*
CCOC(=O)c1nnc(-c2ccc(C)cc2)nc1Sc1ccc(Cl)cc1	.	1.2	1.1	-2.5	-1.3	53.6*
Cc1ccc(S(=O)(=O)C2(C(=O)N3CCN(c4cc(C)ccc4C)CC3)CC2)cc1	-15.3	2.6	7.8	3.3	0.5	72.5*
COc1c(Cl)cc(Cl)cc1C(=O)Nc1ccc(CN2CCCCC2)cc1	1.0	1.9	6.5	-1.5	-0.6	100.2*
O=C(CCCCCN1C(=O)c2ccccc2C1=O)Oc1ccc2c3c(c(=O)oc2c1)CCC3	5.9	3.6	4.4	1.7	-2.6	-3.8
c1ccc2[nH]c(NCCCN3CCOCC3)nc2c1	-8.1	2.3	0.8	2.4	-4.1	1.1
COc1cccc(C2=CC(c3cccs3)n3nnnc3N2)c1 (configuration not stated)	26.6	33.4*	5.0	3.5	1.4	16.7
CCC(=O)Nc1ccccc1C(=O)OCC(=O)Nc1ccc(S(N)(=O)=O)cc1	18.6	4.9	4.6	2.9	.	-7.2
COCCn1c(SCC(=O)c2c[nH]c3ccccc23)nnc1-c1ccncc1	-1.7	2.4	7.2	-6.3	1.3	82.9*
CN(Cc1ccccc1)CC(O)COc1ccc(CNCc2nccn2C)cc1 (configuration not stated)	16.4	2.8	1.7	5.4	0.5	19.7
Cc1[nH]n2c(=O)c3c(nc2c1-c1cccc2ccccc12)CCC3	7.5	2.4	-0.9	0.0	.	-2.0
CCc1c(C(=O)O)[nH]c2ccc(Br)cc12	0.7	5.9	6.8	-0.8	.	-8.4
Cc1ccc(Nc2cc(C)nc(N3CCOCC3)n2)c(C)c1	5.1	2.9	5.8	-0.2	-3.0	75.6*
C/C(=N\NC(=O)c1cccc(Cl)c1)c1cccc(NC(=O)c2ccco2)c1	-42.8	2.3	2.5	-1.1	0.2	31.6
COc1ccc(/C=C/C(=O)NCC(=O)N2CCC(N(C)CCN3CCOCC3)CC2)cc1OC	-22.6	1.3	6.8	2.3	-1.6	-7.0
SMILES	APP 5UTR inh	MT stabilize HCS	BaF3 parental	Ba/F3 V617F tox	bCat nuc transl	Lmaj promast
O=C(N/N=C/c1ccc([N+](=O)[O-])o1)c1cn(-c2ccccc2)nc1-c1ccccc1	3.4	3.2	7.9	2.1	1.8	96.5*
C=CCN(CC=C)CCOc1cccc2ccccc12	-5.5	2.9	4.8	0.3	1.4	62.0*
O=[N+]([O-])c1ccc(N2CCCCC2)cc1NCCOc1ccccc1	-8.7	2.9	7.2	1.6	-1.8	69.2*
Clc1cccc(Cl)c1CSc1nnc(-c2sccc2-n2cccc2)o1	-7.8	2.5	-1.1	-4.4	-0.8	-1.4
COc1ccc(CC(=O)NNC(=O)CSc2nnc(Cc3ccc(OC)cc3)n2-c2ccccc2)cc1	-8.4	4.6	3.3	-1.4	-0.6	-3.9
CCn1c(=O)c([N+](=O)[O-])c(N2CCN(Cc3ccc4c(c3)OCO4)CC2)c2ccccc21	.	.	-1.1	0.2	1.0	.
CCc1cccc(CC)c1-n1c(SCn2nnc3ccccc3c2=O)nnc1-c1cccnc1	.	2.5	4.8	-2.4	-2.9	67.2*
CCOC(=O)C(C)Sc1ccc2nnc(CCNS(=O)(=O)c3ccc(C)cc3)n2n1 (configuration not stated)	-19.8	1.3	4.9	3.9	-1.3	-1.1
COc1ccc(NS(=O)(=O)c2ccc(NC(=O)c3ccccc3Br)cc2)nn1	3.3	0.5	2.9	-3.4	-1.6	-9.8
O=C(CSc1ccc2ccccc2c1)Nc1ccc(S(=O)(=O)Nc2nccs2)cc1	-11.7	1.5	6.0	0.3	.	54.2*
COc1ccccc1C(c1nnnn1Cc1ccccc1)N1CCN(C2CCCC2)CC1 (configuration not stated)	-10.7	3.5	4.4	2.4	.	11.6
COc1ccc(NC(C)=O)cc1NC(=O)c1ccc2ccccc2c1	-4.3	2.3	11.6	-3.7	-1.2	5.6
Cc1cc(C(=O)NCCN2CCOCC2)ccc1[N+](=O)[O-]	7.5	3.4	10.8	3.0	-0.8	4.6
Cc1cc([N+](=O)[O-])ccc1-c1ccc(/C=N/NC(=O)Cc2ccccc2)o1	10.5	6.4	4.2	-2.1	-1.2	8.7
O=C(c1ccc(F)cc1)N(NC(=O)C(O)(c1ccccc1)c1ccccc1)c1ccccc1	13.3	1.3	0.0	0.3	-1.7	65.9*
CCc1ccc(CNc2ccc3c(c2)ncn3C)cc1	-102.3	9.8	4.6	-2.8	-3.7	27.5
COc1cc2cc(C(c3nnnn3C3CCCCC3)N(C)C3CCCCC3)c(=O)[nH]c2cc1OC (configuration not stated)	4.3	4.0	1.7	-2.5	-4.3	71.8*
CCCCNC(=O)c1cccnc1SCC(=O)Nc1ccccc1OC	8.8	3.6	5.9	3.8	-3.0	3.3
CCn1c(C)nc2cc(C(=O)NNC(=S)Nc3ccc(C)cc3)ccc21	.	.	-1.9	4.3	-0.5	.
Cc1cc2nc(CCN(C(=S)NCC(C)C)C3CCCC3)[nH]c2cc1C	0.0	2.2	4.1	1.4	.	71.5*
CC1=CCC2COC(c3ccc[n+](Cc4ccccc4)c3)C1C2 (configuration not stated)	-15.6	2.2	66.8*	46.3*	-1.9	47.3

Screening data as filed in PubChem BioAssay.
